≈ marks a conversion by molar mass, not a printed value.
What was measured:
Cannabinoid receptor 1 [1] = molecular target: T1, Cannabinoid receptor 1 (Homo sapiens, UniProt P21554); assay: Agonist activity at human cannabinoid CB1 receptor expressed in CHO cells after 5 hrs by luciferase reporter gene assay; type: functional, cell-based
Method in brief: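 Functional agonism was tested in CHO cells doubly transfected with human CB1 and a luciferase reporter gene. Potency is reported as pEC50, the mean of three experiments.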

[2] = Aqueous solubility of the compound at citrate buffer of pH 4.9; type: physicochemical
Method in brief: (§1)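 MSF solubility of the HCl salt was measured in citrate buffer (nominal pH 5) and in PBS (nominal pH 7.4). The final pH of each solution was recorded and reported alongside the solubility in mg/L.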

[3] = Aqueous solubility of the compound at phosphate buffer solution of pH 7; type: physicochemical; method in brief: as §1
Cannabinoid receptor 1 [4] = molecular target: T1, Cannabinoid receptor 1; assay: Displacement of [3H]CP-55940 from human cannabinoid CB1 receptor expressed in insect Sf9 cells
Method in brief: (§2)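 Affinity at CB1 and CB2 came from radioligand competition binding with [3H]CP 55,940 and is reported as pKi.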

Cannabinoid receptor 2 = Cannabinoid receptor 2 (Homo sapiens, UniProt P34972); assay: Displacement of [3H]CP-55940 from human cannabinoid CB2 receptor expressed in insect Sf9 cells; method in brief: as §2
Mus musculus = assay: Antinociceptive activity against Freund's complete adjuvant-induced […] pain in iv dosed mouse assessed as increase in tail flick latency by tail flick test; type: functional
[5] = Ratio of Cmax in brain to plasma in ICR mouse brain at 0.5 umol/kg, iv; type: ADME; conditions: brain and plasma
Method in brief: (§3)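 ICR mice received a single iv dose in saline vehicle. Brain and plasma levels were measured with terminal sampling under CO2. Plasma Cmax was taken at t = 0.05 h. Brain exposure was given as Cmax, tmax and AUC over 0–1 h, plus a brain:plasma Cmax ratio from the same study.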

[6] = Tmax in ICR mouse brain at 0.5 umol/kg, iv; type: ADME, organism-based; method in brief: as §3
[7] = Cmax in ICR mouse brain at 0.5 umol/kg, iv; type: ADME, organism-based; parameters: dose 0.5 umol/kg, route intravenous; method in brief: as §3
[8] = Intrinsic clearance in mouse liver microsomes; type: ADME, Microsome
[9] = Volume of distribution at steady state in ICR mouse at 0.5 umol/kg, iv; type: ADME, organism-based; conditions: in vivo, read-out: Vdss; method in brief: as §3
[10] = Cmax in ICR mouse plasma at 0.5 umol/kg, iv after 0.05 hrs; type: ADME, organism-based; parameters: dose 0.5 umol/kg, route intravenous; method in brief: as §3
Brain = assay: AUC (0 to 1 hr) in ICR mouse brain at 0.5 umol/kg, iv; type: ADME, organism-based; parameters: dose 0.5 umol/kg, time < 1 hr, route intravenous; conditions: in vivo; method in brief: as §3
[11] = AUC in ICR mouse plasma at 0.5 umol/kg, iv; type: ADME; method in brief: as §3
[12] = Elimination half life in ICR mouse at 0.5 umol/kg, iv; type: ADME, organism-based; conditions: in vivo, read-out: beta t1/2 (converted); method in brief: as §3
[13] = Clearance in ICR mouse at 0.5 umol/kg, iv; type: ADME, organism-based; conditions: in vivo; method in brief: as §3
[14] = Aqueous solubility of the compound at phosphate buffer solution of pH 6.7; type: physicochemical
[15] = Aqueous solubility of the compound at citrate buffer of pH 5; type: physicochemical

T1 sequence (P21554 whole entry): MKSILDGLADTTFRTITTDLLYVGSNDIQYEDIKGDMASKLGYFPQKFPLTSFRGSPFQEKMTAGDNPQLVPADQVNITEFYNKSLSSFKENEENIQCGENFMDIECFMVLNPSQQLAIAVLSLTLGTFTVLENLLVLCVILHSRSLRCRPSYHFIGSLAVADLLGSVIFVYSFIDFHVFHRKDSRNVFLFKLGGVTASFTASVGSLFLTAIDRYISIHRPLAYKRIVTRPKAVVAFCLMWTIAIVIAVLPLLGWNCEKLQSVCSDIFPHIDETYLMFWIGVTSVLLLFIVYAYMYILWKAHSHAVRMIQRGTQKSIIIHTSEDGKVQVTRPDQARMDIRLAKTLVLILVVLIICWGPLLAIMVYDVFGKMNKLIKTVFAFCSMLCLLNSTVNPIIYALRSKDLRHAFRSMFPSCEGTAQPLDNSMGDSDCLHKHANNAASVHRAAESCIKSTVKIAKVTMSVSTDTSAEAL
Sequence of Cannabinoid receptor 2 (P34972 whole entry): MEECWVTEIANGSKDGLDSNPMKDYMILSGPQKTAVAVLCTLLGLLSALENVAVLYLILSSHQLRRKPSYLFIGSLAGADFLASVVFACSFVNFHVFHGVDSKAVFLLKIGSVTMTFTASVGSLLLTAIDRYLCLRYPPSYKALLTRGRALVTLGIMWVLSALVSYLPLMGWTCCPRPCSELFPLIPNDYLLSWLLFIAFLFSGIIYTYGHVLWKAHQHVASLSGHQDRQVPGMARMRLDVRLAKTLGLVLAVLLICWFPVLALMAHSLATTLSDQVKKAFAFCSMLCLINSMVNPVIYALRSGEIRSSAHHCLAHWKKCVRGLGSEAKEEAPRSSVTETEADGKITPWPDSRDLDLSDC

## CCN1CCN(C(=O)c2cn3c4c(cccc24)OC[C@@H]3C2CCCCC2)CC1
Cannabinoid receptor 1 [1]
  EC50: > 10000 nM
[2]
  solubility: > 4000 µg/mL
[3]
  solubility: 308 µg/mL (≈ 807 µM)

## CCN1[C@H](C)CN(C(=O)c2cn(CC3CCCCC3)c3c(OC)cccc23)C[C@@H]1C
Cannabinoid receptor 1 [1]
  EC50: 10 nM

## C[C@@H]1CN(C)C[C@H](C)N1C(=O)c1cn2c3c(cccc13)OC[C@H]2C1CCCCC1
Cannabinoid receptor 1 [1]
  EC50: 63.1 nM

## CCN1CCN(C(=O)c2cn3c4c(cccc24)OC[C@H]3C2CCCCC2)CC1
Cannabinoid receptor 1 [4]
  Ki: 12.6 nM
Cannabinoid receptor 2
  Ki: 3.98 nM

## CCN1CCN(C(=O)c2cn3c4c(cccc24)OCC3C2CCCCC2)CC1 (configuration not stated)
Cannabinoid receptor 1 [1]
  EC50: 31.6 nM

## C[C@@H]1CNC[C@H](C)N1C(=O)c1cn2c3c(cccc13)OC[C@H]2C1CCCCC1
Cannabinoid receptor 1 [1]
  EC50: 794 nM

## CCN1CCN(C(=O)c2cn3c4c(cccc24)CCC3C2CCCCC2)CC1 (configuration not stated)
Cannabinoid receptor 1 [1]
  EC50: 25.1 nM
[2]
  solubility: 3510 µg/mL (≈ 9250 µM)
[3]
  solubility: 114 µg/mL (≈ 300 µM)

## C[C@@H]1CN(C(=O)c2cn3c4c(cccc24)OC[C@H]3C2CCCCC2)C[C@H](C)N1
Cannabinoid receptor 1 [1]
  EC50: 126 nM

## O=C(c1cn2c3c(cccc13)OC[C@H]2C1CCCCC1)N1CCNCC1
Cannabinoid receptor 1 [1]
  EC50: 3980 nM

## C[C@H]1CN(C(=O)c2cn3c4c(cccc24)OC[C@H]3C2CCCCC2)CCN1
Cannabinoid receptor 1 [1]
  EC50: 501 nM

## C[C@H]1CN(C(=O)c2cn3c4c(cccc24)OC[C@H]3C2CCCCC2)CCN1C
Mus musculus
  ED50: 0.19 µmol/kg
[5]
  Kp: 1.48
[6]
  Tmax: 10.2 min
[7]
  Cmax: 76.2 ng/g
[8]
  microsomal CLint: > 180 µL/min/mg
[9]
  Vd: 2.6 L/kg
[10]
  Cmax: 51.5 ng/mL
Cannabinoid receptor 1 [4]
  Ki: 2 nM
Brain
  AUC: 44.6 ng·h/g
Cannabinoid receptor 2
  Ki: 0.398 nM
[11]
  AUC: 23.7 ng·h/mL
[12]
  half-life: 13.8 min
[13]
  clearance: 134 mL/min/kg

## COc1cccc2c(C(=O)N3C[C@@H](C)N(C)[C@@H](C)C3)cn(CC3CCCCC3)c12
Cannabinoid receptor 1 [1]
  EC50: 25.1 nM

## CCN1CCN(C(=O)c2cn(CC3CCCCC3)c3c(OC)cccc23)CC1
[14]
  solubility: 216 µg/mL (≈ 563 µM)
Cannabinoid receptor 1 [1]
  EC50: 158 nM
[15]
  solubility: 3400 µg/mL (≈ 8860 µM)

From ChEMBL document CHEMBL1208772, “Design, synthesis, and structure-activity relationship study of conformationally constrained analogs of indole-3-carboxamides as novel CB1 cannabinoid receptor agonists” (Bioorg Med Chem Lett, 2010)
